Values belong to the molecule of their own block, whether it stands above or below them.
What was measured:
Mus musculus [1] = experiment: Hypolipidemic activity in ICR mouse assessed as decrease in Tyloxapol-induced total cholesterol level at 50 mg/kg, ip administered 1 hr before Tyloxapol challenge and 22, 48 hrs after Tyloxapol challenge measured after 22 hrs relative to control; format: functional; design: scale not given: the % may be the effect or the level left; conditions: route oral, in the assay text read “po administered” for “ip administered”
How it was run: (§1)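 Male ICR mice (24–27 g), groups of six. Hyperlipidemia induced by ip Tyloxapol (Triton WR 1339) 400 mg/kg in water. Drug given at 5 mL/kg 1 h before and 22 and 48 h after injection; vehicle controls. Blood drawn 22 h post-injection by periorbital bleeding. Serum total cholesterol, HDL-C and triglycerides measured on an automatic analyzer; LDL-C by the Friedewald equation. Values are % of the Tyloxapol group, mean ± SE.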

Mus musculus [2] = experiment: Hypolipidemic activity in ICR mouse assessed as decrease in Tyloxapol-induced total cholesterol level at 100 mg/kg, ip administered 1 hr before Tyloxapol challenge and 22, 48 hrs after Tyloxapol challenge measured after 22 hrs relative to control; format: functional; design: scale not given: the % may be the effect or the level left; conditions: route oral, in the assay text read “po administered” for “ip administered”; how it was run: as §1
Mus musculus [3] = experiment: Hypolipidemic activity in ICR mouse assessed as decrease in Tyloxapol-induced LDL-cholesterol level at 50 mg/kg, ip administered 1 hr before Tyloxapol challenge and 22, 48 hrs after Tyloxapol challenge measured after 22 hrs relative to control; format: functional; design: scale not given: the % may be the effect or the level left; conditions: route oral, in the assay text read “po administered” for “ip administered”; how it was run: as §1
Mus musculus [4] = experiment: Hypolipidemic activity in ICR mouse assessed as decrease in Tyloxapol-induced LDL-cholesterol level at 100 mg/kg, ip administered 1 hr before Tyloxapol challenge and 22, 48 hrs after Tyloxapol challenge measured after 22 hrs relative to control; format: functional; design: scale not given: the % may be the effect or the level left; conditions: route oral, in the assay text read “po administered” for “ip administered”; how it was run: as §1
Mus musculus [5] = experiment: Hypolipidemic activity in ICR mouse assessed as decrease in Tyloxapol-induced HDL-cholesterol level at 50 mg/kg, ip administered 1 hr before Tyloxapol challenge and 22, 48 hrs after Tyloxapol challenge measured after 22 hrs relative to control; format: functional; design: scale not given: the % may be the effect or the level left; conditions: route oral, in the assay text read “po administered” for “ip administered”; how it was run: as §1
Mus musculus [6] = experiment: Hypolipidemic activity in ICR mouse assessed as decrease in Tyloxapol-induced HDL-cholesterol level at 100 mg/kg, ip administered 1 hr before Tyloxapol challenge and 22, 48 hrs after Tyloxapol challenge measured after 22 hrs relative to control; format: functional; design: scale not given: the % may be the effect or the level left; conditions: route intraperitoneal; how it was run: as §1
Mus musculus [7] = experiment: Hypolipidemic activity in ICR mouse assessed as decrease in Tyloxapol-induced triglyceride level at 50 mg/kg, ip administered 1 hr before Tyloxapol challenge and 22, 48 hrs after Tyloxapol challenge measured after 22 hrs relative to control; format: functional; design: scale not given: the % may be the effect or the level left; conditions: route intraperitoneal; how it was run: as §1
Mus musculus [8] = experiment: Hypolipidemic activity in ICR mouse assessed as decrease in Tyloxapol-induced triglyceride level at 100 mg/kg, ip administered 1 hr before Tyloxapol challenge and 22, 48 hrs after Tyloxapol challenge measured after 22 hrs relative to control; format: functional; design: scale not given: the % may be the effect or the level left; conditions: route intraperitoneal; how it was run: as §1
Mus musculus [9] = experiment: Hypolipidemic activity in high cholesterol diet fed ICR mouse assessed as reduction of total cholesterol level at 50 mg/kg, ip after 12 hrs of last cholesterol challenge relative to control; format: functional; design: scale not given: the % may be the effect or the level left; conditions: route intraperitoneal
How it was run: (§2)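 Male ICR mice (24–27 g), six per group, were fed a high-cholesterol diet ad libitum for 6 days (1.0% cholesterol, 0.5% sodium cholate, 5% butter, 30% sucrose, 10% casein, 53.5% chow). Basal-diet mice served as controls. Dosing was 5 mL/kg and solutions were made fresh. Mice were fasted 12 h before sacrifice and bled periorbitally. Serum TC, HDL-C and TG were read on an analyzer, with LDL-C by Friedewald.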

Mus musculus [10] = experiment: Hypolipidemic activity in high cholesterol diet fed ICR mouse assessed as reduction of total cholesterol level at 100 mg/kg/day, ip after 12 hrs of last cholesterol challenge relative to control; format: functional; design: scale not given: the % may be the effect or the level left; conditions: route intraperitoneal; how it was run: as §2
[11] = molecular target: T1, 3-hydroxy-3-methylglutaryl-coenzyme A reductase (Schizosaccharomyces pombe 972h-, UniProt Q10283); experiment: Inhibition of Schizosaccharomyces pombe HMG-CoA reductase by spectrophotometry; conditions: read-out: IC50
T1 sequence (Q10283 whole entry): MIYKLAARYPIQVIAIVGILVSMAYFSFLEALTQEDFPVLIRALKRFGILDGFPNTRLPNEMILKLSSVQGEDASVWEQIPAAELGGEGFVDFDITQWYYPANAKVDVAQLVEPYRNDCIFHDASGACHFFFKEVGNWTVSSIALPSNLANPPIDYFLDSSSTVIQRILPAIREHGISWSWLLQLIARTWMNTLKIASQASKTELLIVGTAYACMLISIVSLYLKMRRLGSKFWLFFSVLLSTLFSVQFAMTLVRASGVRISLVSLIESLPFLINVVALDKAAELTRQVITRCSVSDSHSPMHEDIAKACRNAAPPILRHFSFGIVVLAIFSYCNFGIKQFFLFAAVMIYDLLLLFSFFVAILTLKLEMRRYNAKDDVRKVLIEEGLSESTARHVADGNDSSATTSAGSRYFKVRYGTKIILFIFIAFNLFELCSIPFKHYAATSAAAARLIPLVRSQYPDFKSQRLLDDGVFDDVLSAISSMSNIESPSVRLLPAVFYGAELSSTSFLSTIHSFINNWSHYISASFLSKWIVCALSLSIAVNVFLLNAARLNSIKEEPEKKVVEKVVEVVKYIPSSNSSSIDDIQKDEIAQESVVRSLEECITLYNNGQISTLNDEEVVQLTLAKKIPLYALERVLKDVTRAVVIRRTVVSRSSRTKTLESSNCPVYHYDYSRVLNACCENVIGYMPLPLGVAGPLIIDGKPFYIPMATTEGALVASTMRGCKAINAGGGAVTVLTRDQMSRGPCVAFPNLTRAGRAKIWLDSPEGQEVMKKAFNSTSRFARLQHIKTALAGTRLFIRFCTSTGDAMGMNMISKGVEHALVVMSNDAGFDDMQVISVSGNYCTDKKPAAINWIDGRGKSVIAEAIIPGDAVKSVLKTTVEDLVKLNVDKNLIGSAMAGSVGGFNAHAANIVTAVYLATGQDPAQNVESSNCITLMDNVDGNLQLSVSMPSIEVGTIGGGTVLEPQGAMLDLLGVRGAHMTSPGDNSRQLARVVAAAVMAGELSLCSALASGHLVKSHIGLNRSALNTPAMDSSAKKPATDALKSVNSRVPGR
How it was run: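 Membrane HMGR partially purified from S. pombe 972 h (YPD, 28 °C, 48 h) via centrifugation, Triton X-100 solubilization, 65 °C heat step, ammonium sulfate and calcium phosphate gel. Enzyme activated 37 °C 30 min, pre-incubated with compound (DMSO stocks 1–5 mM) 30 min at 37 °C. Assay: 200 µg enzyme, 0.13 mM HMG-CoA, 50 mM Tris-HCl pH 7.5; started with 0.13 mM NADPH; A340 decrease over 2 min; triplicate; IC50 derived.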

Mus musculus [12] = experiment: Hypolipidemic activity in high cholesterol diet fed ICR mouse assessed as reduction of triglyceride level at 50 mg/kg/day, po after 12 hrs of last cholesterol challenge relative to control; design: scale not given: the % may be the effect or the level left
Mus musculus [13] = experiment: Hypolipidemic activity in high cholesterol diet fed ICR mouse assessed as reduction of triglyceride level at 100 mg/kg/day, po after 12 hrs of last cholesterol challenge relative to control; design: scale not given: the % may be the effect or the level left
Mus musculus [14] = experiment: Hypolipidemic activity in high cholesterol diet fed ICR mouse assessed as reduction of LDL cholesterol level at 50 mg/kg/day, po after 12 hrs of last cholesterol challenge relative to control; design: scale not given: the % may be the effect or the level left
Mus musculus [15] = experiment: Hypolipidemic activity in high cholesterol diet fed ICR mouse assessed as reduction of HDL cholesterol level at 50 mg/kg/day, po after 12 hrs of last cholesterol challenge relative to control; design: scale not given: the % may be the effect or the level left
Mus musculus [16] = experiment: Hypolipidemic activity in high cholesterol diet fed ICR mouse assessed as reduction of LDL cholesterol level at 100 mg/kg/day, po after 12 hrs of last cholesterol challenge relative to control; design: scale not given: the % may be the effect or the level left
Mus musculus [17] = experiment: Hypolipidemic activity in high cholesterol diet fed ICR mouse assessed as reduction of HDL cholesterol level at 100 mg/kg/day, po after 12 hrs of last cholesterol challenge relative to control; design: scale not given: the % may be the effect or the level left

- IC50 [11]: 66.5 µM
Compound: CCCc1cc(OC)c(OCC(=O)OC)cc1O
- Activity (Mus musculus [1]): -68.32%
- Activity (Mus musculus [2]): -68.42%
- Activity (Mus musculus [3]): -28.94%
- Activity (Mus musculus [4]): -23.15%
- Activity (Mus musculus [5]): -29.15%
- Activity (Mus musculus [6]): -25.03%
- Activity (Mus musculus [7]): -38.63%
- Activity (Mus musculus [8]): -47.07%
- Activity (Mus musculus [9]): -53.34%
- Activity (Mus musculus [10]): -74.14%
- Activity (Mus musculus [12]): -68.42%
- Activity (Mus musculus [13]): -55.91%
- Activity (Mus musculus [14]): -28.88%
- Activity (Mus musculus [15]): -18.89%
- Activity (Mus musculus [16]): -41.81%
- Activity (Mus musculus [17]): -13.45%

- IC50 [11]: 91.3 µM
Compound: COC(=O)COc1ccccc1C

- IC50 [11]: 219 µM
Compound: CCCCc1cc(OC)c(OC)cc1OC

- IC50 [11]: 197 µM
Compound: CCc1ccc(OCC(=O)OC)c([N+](=O)[O-])c1

- IC50 [11]: 78.8 µM
Compound: C=CCc1cc(OC)c(OC)cc1O
- Activity (Mus musculus [1]): -49.79%
- Activity (Mus musculus [2]): -54.11%
- Activity (Mus musculus [3]): -42.98%
- Activity (Mus musculus [4]): -52.07%
- Activity (Mus musculus [5]): -39.67%
- Activity (Mus musculus [6]): -41.77%
- Activity (Mus musculus [7]): -23.2%
- Activity (Mus musculus [8]): -6.83%
- Activity (Mus musculus [9]): -33.45%
- Activity (Mus musculus [10]): -40.67%
- Activity (Mus musculus [12]): -37.78%
- Activity (Mus musculus [13]): -42.39%
- Activity (Mus musculus [14]): 26.49%
- Activity (Mus musculus [15]): -40.08%
- Activity (Mus musculus [16]): -44.22%
- Activity (Mus musculus [17]): -35.96%

- IC50 [11]: 129 µM
Compound: C/C=C/c1ccc(OCCNC(=O)c2ccc(Cl)cc2)c(OC)c1

- IC50 [11]: 73.6 µM
Compound: CCCc1cc(OC)c(OC)cc1O
- Activity (Mus musculus [1]): -76.85%
- Activity (Mus musculus [2]): -55.75%
- Activity (Mus musculus [3]): -66.67%
- Activity (Mus musculus [4]): -35.05%
- Activity (Mus musculus [5]): -38.67%
- Activity (Mus musculus [6]): -37.36%
- Activity (Mus musculus [7]): -60.69%
- Activity (Mus musculus [8]): -14.84%
- Activity (Mus musculus [9]): -59.76%
- Activity (Mus musculus [10]): -24.12%
- Activity (Mus musculus [12]): -62.42%
- Activity (Mus musculus [13]): -38.38%
- Activity (Mus musculus [14]): -60.81%
- Activity (Mus musculus [15]): -72.01%
- Activity (Mus musculus [16]): -22.77%
- Activity (Mus musculus [17]): -23.07%

- IC50 [11]: 506 µM
Compound: CCc1ccccc1OCC(=O)OC

- IC50 [11]: 1320 µM
Compound: CCc1ccc(OCC(=O)OC)cc1

- IC50 [11]: 182 µM
Compound: CCOC(=O)COc1cccc(C)c1

- IC50 [11]: 1620 µM
Compound: CCOC(=O)COc1cccc(CC)c1

- IC50 [11]: 156 µM
Compound: C=CCc1ccc(OCC(=O)OCC)c(OC)c1

Reference: ChEMBL document CHEMBL1166015, “Design, synthesis, and docking of highly hypolipidemic agents: Schizosaccharomyces pombe as a new model for evaluating alpha-asarone-based HMG-CoA reductase inhibitors” (Bioorg Med Chem, 2010)
